Converted amounts (≈) assume the structure as drawn. The source made the active and inactive calls. The rule behind the calls is not given here.
Columns and labels:
[1] = tested on: Pseudomonas aeruginosa; assay: Antibacterial activity against Pseudomonas aeruginosa K799/WT by broth microdilution method; assay type: functional
[2] = tested on: Escherichia coli; assay: Antibacterial activity against Escherichia coli UB1005 by broth microdilution method; assay type: functional
[3] = tested on: Klebsiella pneumoniae; assay: Antibacterial activity against Klebsiella pneumoniae ATCC 27736 by broth microdilution method; assay type: functional
[4] = molecular target: DNA gyrase subunit A (Escherichia coli K-12) (UniProt P0AES4); assay: Inhibition of Escherichia coli K-12 DNA gyrase A expressed in Escherichia coli DC2 assessed as compound concentration required for => 4-fold induction of luxCDABE operon by reported gene assay
Outline: (§1)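 E. coli DC2 carrying a gyrA or sulA promoter–luxCDABE (Photorhabdus) fusion plasmid. Grown overnight at 37°C in LB with 2 μg/ml tetracycline, then diluted 1:100 in LB without tetracycline and precultured 1.5 h at 37°C. Compounds were added from DMSO stocks to 1% final DMSO and incubated 5 h at 37°C. Bioluminescence was divided by A595, and induction factor is the treated/untreated ratio. The value is the lowest test concentration giving ≥4-fold induction.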

[5] = tested on: Enterococcus faecium; assay: Antibacterial activity against Enterococcus faecium ATCC 19434 by broth microdilution method; assay type: functional
[6] = tested on: Streptococcus pneumoniae; assay: Antibacterial activity against Streptococcus pneumoniae TUPELO by broth microdilution method; assay type: functional
[7] = tested on: Staphylococcus aureus; assay: Antibacterial activity against Staphylococcus aureus ATCC 29213 by broth microdilution method; assay type: functional
[8] = tested on: Pseudomonas aeruginosa; assay: Antibacterial activity against Pseudomonas aeruginosa K799/61 by broth microdilution method; assay type: functional
[9] = tested on: Staphylococcus aureus; assay: Antibacterial activity against Staphylococcus aureus 80CR5 by broth microdilution method; assay type: functional
[10] = tested on: Pseudomonas aeruginosa; assay: Antibacterial activity against Pseudomonas aeruginosa ATCC 27853 by broth microdilution method; assay type: functional
[11] = tested on: Escherichia coli; assay: Antibacterial activity against Escherichia coli DC2 by broth microdilution method; assay type: functional
[12] = tested on: Staphylococcus aureus; assay: Antibacterial activity against Staphylococcus aureus ATCC 43300 by broth microdilution method; assay type: functional
[13] = tested on: Enterococcus faecalis; assay: Antibacterial activity against Enterococcus faecalis ATCC 29212 by broth microdilution method; assay type: functional
[14] = tested on: Escherichia coli; assay: Antibacterial activity against Escherichia coli ATCC 25922 by broth microdilution method; assay type: functional
[15] = molecular target: DNA gyrase (Escherichia coli); assay: Inhibition of Escherichia coli JM109 DNA gyrase assessed as DNA triple helix formation by supercoiling assay
[16] = tested on: Streptococcus pneumoniae; assay: Antibacterial activity against Streptococcus pneumoniae ATCC 49619 by broth microdilution method; assay type: functional
[17] = molecular target: DNA gyrase subunit B (Escherichia coli, UniProt P0AES6); assay: Inhibition of Escherichia coli JM109 DNA gyrase subunit B assessed as ATP hydrolysis by ATPase assay
[18] = molecular target: T1, Cell division inhibitor SulA (Escherichia coli K-12) (UniProt P0AFZ5); assay: Inhibition of Escherichia coli K-12 DNA sulA expressed in Escherichia coli DC2 assessed as compound concentration required for => 4-fold induction of luxCDABE operon by reported gene assay; outline: as §1
T1 sequence (whole entry): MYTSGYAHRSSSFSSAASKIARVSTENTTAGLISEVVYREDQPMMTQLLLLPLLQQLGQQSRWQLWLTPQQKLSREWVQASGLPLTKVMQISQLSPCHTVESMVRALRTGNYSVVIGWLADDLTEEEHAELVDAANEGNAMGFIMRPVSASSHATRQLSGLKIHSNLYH

[19] = tested on: Streptococcus pneumoniae; assay: Antibacterial activity against Streptococcus pneumoniae SL336-T by broth microdilution method; assay type: functional

SMILES	MIC [1]	MIC [2]	MIC [3]	Activity [4]	MIC [5]	MIC [6]	MIC [7]	MIC [8]	MIC [9]	MIC [10]	MIC [11]	MIC [12]	MIC [13]	MIC [14]	IC50 [15]	MIC [16]	IC50 [17]	Activity [18]	MIC [19]
CO[C@@H]1[C@@H](OC(=O)c2ccc(C)[nH]2)[C@@H](O)[C@H](Oc2ccc3c(O)c(NC(=O)c4cc(C)c(O)c(C)c4)c(=O)oc3c2)OC1(C)C	> 32 µg/mL	> 32 µg/mL	> 32 µg/mL	> 100 µM	> 32 µg/mL	16 µg/mL (≈ 25.7 µM)	4 µg/mL (≈ 6.42 µM)	8 µg/mL (≈ 12.8 µM)	> 32 µg/mL	> 32 µg/mL	> 32 µg/mL	4 µg/mL (≈ 6.42 µM)	16 µg/mL (≈ 25.7 µM)	> 32 µg/mL	120 nM	8 µg/mL (≈ 12.8 µM)	229 nM	inactive	16 µg/mL (≈ 25.7 µM)
CO[C@@H]1[C@@H](OC(=O)c2ccc(C)[nH]2)[C@@H](O)[C@H](Oc2ccc3c(O)c(NC(=O)c4cc(C)c(O)c(C)c4)c(=O)oc3c2Cl)OC1(C)C	> 32 µg/mL	> 32 µg/mL	> 32 µg/mL	13 µM	> 32 µg/mL	8 µg/mL (≈ 12.2 µM)	0.125 µg/mL (≈ 0.19 µM)	1 µg/mL (≈ 1.52 µM)	32 µg/mL (≈ 48.7 µM)	> 32 µg/mL	16 µg/mL (≈ 24.4 µM)	0.25 µg/mL (≈ 0.38 µM)	16 µg/mL (≈ 24.4 µM)	> 32 µg/mL	17 nM	4 µg/mL (≈ 6.09 µM)	65 nM	6.3 µM	8 µg/mL (≈ 12.2 µM)
CO[C@@H]1[C@@H](OC(=O)c2ccc(C)[nH]2)[C@@H](O)[C@H](Oc2ccc3c(O)c(NC(=O)c4ccc(SC)cc4)c(=O)oc3c2Cl)OC1(C)C	> 32 µg/mL	> 32 µg/mL	> 32 µg/mL	3.1 µM	> 32 µg/mL	16 µg/mL (≈ 24.3 µM)	0.125 µg/mL (≈ 0.19 µM)	2 µg/mL (≈ 3.03 µM)	32 µg/mL (≈ 48.6 µM)	> 32 µg/mL	8 µg/mL (≈ 12.1 µM)	0.25 µg/mL (≈ 0.379 µM)	32 µg/mL (≈ 48.6 µM)	> 32 µg/mL	20 nM	2 µg/mL (≈ 3.03 µM)	84 nM	12.5 µM	4 µg/mL (≈ 6.07 µM)
C=CCc1cc(C(=O)Nc2c(O)c3ccc(O[C@@H]4OC(C)(C)[C@H](OC)[C@@H](OC(=O)c5ccc(C)[nH]5)[C@H]4O)c(C)c3oc2=O)ccc1O	> 32 µg/mL	> 32 µg/mL	> 32 µg/mL	1.6 µM	> 32 µg/mL	2 µg/mL (≈ 3.08 µM)	≤ 0.06 µg/mL	0.5 µg/mL (≈ 0.771 µM)	16 µg/mL (≈ 24.7 µM)	> 32 µg/mL	8 µg/mL (≈ 12.3 µM)	≤ 0.06 µg/mL	8 µg/mL (≈ 12.3 µM)	> 32 µg/mL	34 nM	1 µg/mL (≈ 1.54 µM)	116 nM	3.1 µM	2 µg/mL (≈ 3.08 µM)
CO[C@@H]1[C@@H](OC(=O)c2ccc(C)[nH]2)[C@@H](O)[C@H](Oc2ccc3c(O)c(NC(=O)c4ccc(O)c(NC(=O)C(C)C)c4)c(=O)oc3c2Cl)OC1(C)C	> 32 µg/mL	> 32 µg/mL	> 32 µg/mL	3.1 µM	> 32 µg/mL	16 µg/mL (≈ 22.4 µM)	2 µg/mL (≈ 2.8 µM)	1 µg/mL (≈ 1.4 µM)	> 32 µg/mL	> 32 µg/mL	16 µg/mL (≈ 22.4 µM)	4 µg/mL (≈ 5.6 µM)	32 µg/mL (≈ 44.8 µM)	> 32 µg/mL	41 nM	4 µg/mL (≈ 5.6 µM)	73 nM	3.1 µM	8 µg/mL (≈ 11.2 µM)
CO[C@@H]1[C@@H](OC(=O)c2ccc(C)[nH]2)[C@@H](O)[C@H](Oc2ccc3c(O)c(NC(=O)c4ccc(N)c(C)c4)c(=O)oc3c2C)OC1(C)C	> 32 µg/mL	> 32 µg/mL	> 32 µg/mL	25 µM	> 32 µg/mL	4 µg/mL (≈ 6.43 µM)	1 µg/mL (≈ 1.61 µM)	4 µg/mL (≈ 6.43 µM)	> 32 µg/mL	> 32 µg/mL	> 32 µg/mL	1 µg/mL (≈ 1.61 µM)	8 µg/mL (≈ 12.9 µM)	> 32 µg/mL	44 nM	4 µg/mL (≈ 6.43 µM)	152 nM	50 µM	4 µg/mL (≈ 6.43 µM)

Other lines, results leading:

MIC [1]	MIC [2]	MIC [3]	Activity [4]	MIC [5]	MIC [6]	MIC [7]	MIC [8]	MIC [9]	MIC [10]	MIC [11]	MIC [12]	MIC [13]	MIC [14]	IC50 [15]	MIC [16]	IC50 [17]	Activity [18]	MIC [19]	SMILES
> 32 µg/mL	> 32 µg/mL	> 32 µg/mL	6.3 µM	> 32 µg/mL	16 µg/mL (≈ 23.4 µM)	0.5 µg/mL (≈ 0.73 µM)	2 µg/mL (≈ 2.92 µM)	> 32 µg/mL	> 32 µg/mL	16 µg/mL (≈ 23.4 µM)	0.5 µg/mL (≈ 0.73 µM)	32 µg/mL (≈ 46.7 µM)	> 32 µg/mL	43 nM	8 µg/mL (≈ 11.7 µM)	263 nM	3.1 µM	8 µg/mL (≈ 11.7 µM)	COc1cc(/C=C/C(=O)Nc2c(O)c3ccc(O[C@@H]4OC(C)(C)[C@H](OC)[C@@H](OC(=O)c5ccc(C)[nH]5)[C@H]4O)c(Cl)c3oc2=O)ccc1O
> 32 µg/mL	> 32 µg/mL	> 32 µg/mL	12.5 µM	> 32 µg/mL	4 µg/mL (≈ 6.26 µM)	≤ 0.06 µg/mL	2 µg/mL (≈ 3.13 µM)	> 32 µg/mL	> 32 µg/mL	16 µg/mL (≈ 25.1 µM)	0.25 µg/mL (≈ 0.391 µM)	8 µg/mL (≈ 12.5 µM)	> 32 µg/mL	25 nM	1 µg/mL (≈ 1.57 µM)	86 nM	12.5 µM	2 µg/mL (≈ 3.13 µM)	COc1cc(C(=O)Nc2c(O)c3ccc(O[C@@H]4OC(C)(C)[C@H](OC)[C@@H](OC(=O)c5ccc(C)[nH]5)[C@H]4O)c(C)c3oc2=O)ccc1O
> 32 µg/mL	> 32 µg/mL	> 32 µg/mL	25 µM	> 32 µg/mL	8 µg/mL (≈ 12.1 µM)	1 µg/mL (≈ 1.52 µM)	1 µg/mL (≈ 1.52 µM)	32 µg/mL (≈ 48.6 µM)	> 32 µg/mL	32 µg/mL (≈ 48.6 µM)	1 µg/mL (≈ 1.52 µM)	16 µg/mL (≈ 24.3 µM)	> 32 µg/mL	22 nM	2 µg/mL (≈ 3.03 µM)	122 nM	6.3 µM	4 µg/mL (≈ 6.07 µM)	COc1cc(C(=O)Nc2c(O)c3ccc(O[C@@H]4OC(C)(C)[C@H](OC)[C@@H](OC(=O)c5ccc(C)[nH]5)[C@H]4O)c(Cl)c3oc2=O)ccc1O
